Experimental data from ChEMBL document CHEMBL1909500, “Synthesis and in vitro anticancer activity of 6,7-methylenedioxy (or 5-hydroxy-6-methoxy)-2-(substituted selenophenyl)quinolin-4-one analogs” (Eur J Med Chem, 2011).
The source made the active and inactive calls. No cut-off for these calls is given here.

Experiments:
[1] = test system: RXF 393; assay: Anticancer activity against human RXF393 cells after 48 hrs by MTT assay; assay type: functional; details: RXF 393, 48 h
[2] = test system: DU-145; assay: Anticancer activity against human DU145 cells after 48 hrs by MTT assay; assay type: functional; details: DU-145, 48 h
[3] = test system: NCI/ADR-RES; assay: Anticancer activity against human NCI/ADR-RES cells after 48 hrs by MTT assay; assay type: functional
[4] = test system: A549; assay: Anticancer activity against human A549 cells after 48 hrs by MTT assay; assay type: functional; details: A549, 48 h
[5] = test system: HL-60; assay: Cell cycle arrest in human HL60 assessed as cell accumulation in G2/M phase at 1 uM after 24 hrs by propidium iodide staining-based flow cytometric analysis; assay type: functional
Outline: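 HL-60 cells were preincubated for 3 h with or without the pan-caspase inhibitor z-VAD-fmk, then co-exposed to compound at 1 μM for 24 h. Cells were washed in PBS and fixed overnight in ice-cold 70% ethanol at −20 °C. They were stained for 30 min in the dark with propidium iodide 4 μg/mL, 0.1 mg/ml RNase and 1% Triton X-100. DNA content was read on a FACScan flow cytometer.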

[6] = test system: K562; assay: Anticancer activity against human K562 cells after 48 hrs by MTT assay; assay type: functional; details: K562, 48 h
[7] = test system: HL-60; assay: Induction of cell cycle arrest at G2/M phase in human HL60 cells assessed as increase in cyclin B1 expression at 0.1 to 1.0 uM after 24 hrs by Western blot analysis; assay type: functional, cell-based
Outline: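 HL-60 cells at 2 × 10⁵/mL were exposed to the indicated concentrations for 24 h, washed in PBS and lysed for total protein. Immunoblots used HRP-linked secondary antibodies with ECL detection. Cyclin B1, CDK1, caspase-3 (17 kDa active form) and PARP (85 kDa fragment) were quantified and normalised to β-actin.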

[8] = test system: MDA-MB-231; assay: Anticancer activity against human MDA-MB-231 cells after 48 hrs by MTT assay; assay type: functional; details: MDA-MB-231, 48 h
[9] = test system: NCI-H226; assay: Anticancer activity against human NCI-H226 cells after 48 hrs by MTT assay; assay type: functional; details: NCI-H226, 48 h
[10] = test system: SF-268; assay: Anticancer activity against human SF268 cells after 48 hrs by MTT assay; assay type: functional; details: SF-268, 48 h
[11] = test system: SNB-75; assay: Anticancer activity against human SNB75 cells after 48 hrs by MTT assay; assay type: functional; details: SNB-75, 48 h
[12] = read-out: pLC50 (the source's name) (converted)

For `Cc1ccc(-c2cc(=O)c3cc4c(cc3[nH]2)OCO4)[se]1`, the GI50 [1] was 0.229 µM, the CC50 [1, 12] was over 100 µM and the TGI ([1]; read-out: pTGI (converted)) was 0.589 µM. It also gave a GI50 [2] of 0.302 µM, a CC50 [2, 12] of over 100 µM and a TGI ([2]; read-out: pTGI) of over 100 µM. For the same compound, the GI50 [3] was 0.316 µM, the CC50 [3, 12] was over 100 µM and the TGI ([3]; read-out: pTGI) was over 100 µM. The GI50 [4] was 0.245 µM, the CC50 [4, 12] was over 100 µM and the TGI ([4]; read-out: pTGI (converted)) was 0.646 µM. It also gave an Activity [5] of 44.3%, a GI50 [6] of 0.282 µM and a CC50 [6, 12] of over 100 µM. For the same compound, the TGI ([6]; read-out: pTGI) was over 100 µM, the Activity [7] was “Active” and the GI50 [8] was 0.501 µM. The CC50 [8, 12] was over 100 µM, the TGI ([8]; read-out: pTGI) was over 100 µM and the GI50 [9] was 0.389 µM. For the same compound, the CC50 [9, 12] was over 100 µM, the TGI ([9]; read-out: pTGI) was over 100 µM and the GI50 [10] was 0.513 µM. It also gave a CC50 [10, 12] of over 100 µM, a TGI ([10]; read-out: pTGI) of over 100 µM and a GI50 [11] of 0.275 µM. The CC50 [11, 12] was over 100 µM and the TGI ([11]; read-out: pTGI) was over 100 µM.
